Assay results from paper PMC6407133 (Journal of the American Chemical Society, 2018).
Where two headings read alike, the source gives them in different places.

What was measured:
[1] = test system: P. falciparum W2; assay: P. falciparum replication assay; format: cell-based, Plasmodium falciparum; settings: read-out: 72 h EC50 Pf; 72 h treatment, no washout; P. falciparum W2 ring stage
[2] = test system: non-confluent human foreskin fibroblast (HFF) cells; assay: Cell viability assay in mammalian cells; format: cell-based; settings: non-confluent HFFs
In short: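 Nontransformed primary human foreskin fibroblasts, Mycoplasma-tested, seeded nonconfluent at 2500 cells/well less than 24 h before dosing. Test compound dose–response dilutions in media applied for 1 h (then washed out) or 72 h. Viability read by CellTiter-Blue. EC50 values are the mean of n = 9 cultures from three independent experiments run in triplicate.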

[3] = test system: P. berghei; assay: Plasmodium berghei mouse model of infection; format: in vivo; settings: CD1 mice, 50 mg/kg once daily for 4 days, intravenous

CC(C)C[C@@H](/C=C/S(C)(=O)=O)NC(=O)[C@H](CC(C)C)NC(=O)[C@H](Cc1c[nH]c2ccccc12)NC(=O)CN1CCOCC1 [WLL-vs]
EC50 [1]: 15 ± 5 nM
EC50 ([2]; read-out: 1 h EC50 HFF, 1 h treatment): 65500 ± 15200 nM
EC50 ([2]; read-out: 72 h EC50 HFF, 72 h treatment): 1520 ± 410 nM
reduction of parasites on day 4 [3]: 98%
